Measured values: paper PMC6039207 (Clinical and Translational Science, 2018)
Marks after values point to notes of the source that are not given here.

Experiments:
WBC FAAH = settings: 4 mg once-daily dose more than sufficient; cited from earlier work
[1] = patients with osteoarthritis; cited from earlier work
human FAAH = settings: cited from earlier work
[2] = [11C]MK3168 radiometabolite analysis and brain uptake; assay type: in vivo, human; settings: for standardized uptake value (SUV), gray matter regions / tracer uptake in gray matter regions: baseline
Outline: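 In healthy men, the tracer was given as a slow IV bolus (356 ± 57MBq; molar activity 111 ± 67 GBq/μmol), synchronized with a 90-min list-mode PET/CT acquisition after low-dose CT for attenuation correction. Discrete arterial samples at each scan measured parent tracer and radiometabolites as the input function. Brain time-activity curves came from MRI-coregistered, template-based regions.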

[3] = single clinical doses, healthy volunteers; cited from earlier work
brain FAAH = molecular target: T1, brain FAAH (Homo sapiens, UniProt O00519); assay: brain FAAH occupancy by PET with [11C]MK3168; assay type: in vivo
T1 sequence (O00519 1-579): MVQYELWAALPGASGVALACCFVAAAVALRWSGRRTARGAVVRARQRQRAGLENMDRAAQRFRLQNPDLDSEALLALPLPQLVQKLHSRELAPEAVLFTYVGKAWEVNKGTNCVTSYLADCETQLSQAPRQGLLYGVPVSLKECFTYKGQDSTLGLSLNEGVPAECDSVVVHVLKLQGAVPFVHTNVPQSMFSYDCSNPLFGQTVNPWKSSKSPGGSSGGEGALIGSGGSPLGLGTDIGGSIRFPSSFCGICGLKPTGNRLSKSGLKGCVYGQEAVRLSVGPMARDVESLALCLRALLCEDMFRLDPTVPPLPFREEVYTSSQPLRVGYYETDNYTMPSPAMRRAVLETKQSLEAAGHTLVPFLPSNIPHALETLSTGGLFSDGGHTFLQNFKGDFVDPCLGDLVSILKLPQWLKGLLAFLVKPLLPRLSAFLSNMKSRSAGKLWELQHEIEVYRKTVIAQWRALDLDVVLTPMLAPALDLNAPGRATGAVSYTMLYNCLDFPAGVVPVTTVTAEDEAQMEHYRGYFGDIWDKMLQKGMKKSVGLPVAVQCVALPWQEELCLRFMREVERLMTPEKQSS
Outline: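 Healthy men were scanned by PET with [11C]MK3168 at baseline. In Part 2, scans followed single oral doses (2.5–100 mg range, adaptive; tracer injected 1 h postdose), with repeat doses at least 1 week apart. In Part 3, scans were 24 h after a single dose and 24 h after the last of 7 daily doses. Occupancy came from two-tissue compartment VT, baseline versus treatment.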

plasma protein binding = assay type: in vitro ADME; settings: humans, estimated
behavioral evaluations = assay type: in vivo, human
FAAH [4] = molecular target: T2, FAAH (Homo sapiens, UniProt O00519); assay: FAAH activity in leukocytes; assay type: in vivo
T2 sequence (O00519 1-579): T1 sequence (O00519 1-579)
Outline: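 Leukocyte FAAH activity was assayed in healthy volunteers dosed orally once daily for 10 days (10–100 mg cohorts, placebo controls). It was expressed as percent of predose activity. Sampling ran 0–24 h postdose on day 1 and 0–96 h after the day-10 dose. In the PET study, leukocytes were also sampled at scan midpoint, about 4 h 45 min postdose.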

[5] = JNJ-42165279 plasma and urine pharmacokinetics, MAD study; assay type: in vivo, human
Outline: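 Plasma and urine samples were taken from healthy volunteers given oral test compound once daily for 10 days (10–100 mg cohorts). Plasma was assayed by validated LC/MS/MS, with profiles over 0–24 h on day 1 and 0–96 h on day 10. PK parameters came from noncompartmental analysis. Accumulation ratios compared day 10 with day 1.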

[6] = treatment-emergent adverse events and safety, MAD study; assay type: in vivo, human; settings: MAD and PET studies
Outline: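 Safety covered treatment-emergent adverse events, physical examinations, laboratory tests, 12-lead ECG and vital signs. Subjects were healthy volunteers on 10 days of once-daily oral test compound (10–100 mg) or placebo, double-blind and randomized, six active and two placebo per cohort.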

CSF FAA (AA, AEA, OEA) = assay: FAA concentrations in CSF; assay type: in vivo, human; settings: for AEA concentration in cerebrospinal fluid / OEA concentration in cerebrospinal fluid / AA concentration in cerebrospinal fluid: young male volunteers, mean (SD)
Outline: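 CSF sampled in the double-blind, placebo-controlled multiple-ascending-dose study in healthy volunteers. Oral test compound or placebo was given once daily for 10 days: 10, 25 or 75 mg in young men, 100 mg in young women, 100 mg in elderly subjects. AEA, OEA and arachidonic acid were measured predose and after 6–7 days of dosing. Values were expressed against predose or baseline.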

FAAH [7] = settings: cited from earlier work
[8] = test system: plasma FAA (AEA, OEA, PEA); assay: FAA concentrations in plasma; assay type: in vivo, human
Outline: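 Plasma AEA, OEA and PEA were followed in healthy volunteers given oral test compound (10–100 mg) or placebo once daily for 10 days, six active and two placebo per cohort. Concentration–time profiles were taken on day 1 (0–24 h postdose) and day 10 (0–96 h postdose). Mean peak values were compared with mean peak placebo values.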

[9] = JNJ-42165279 concentration in CSF, MAD study; assay type: in vivo, human; settings: after 7 days
Outline: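 Test compound in CSF was quantified by a validated LC/MS/MS method after 7 days of once-daily oral dosing in healthy volunteers: 10 mg young men, 25 mg young men, and 100 mg elderly (men only). Values were related to plasma concentrations at Cmax on day 10.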

[10] = ∼24 h after stopping the 10 mg dosing
[11] = day 10 vs day 1, doses 10–100 mg, range across cohorts
[12] = Predose (baseline), 10 mg cohort
[13] = Predose (baseline), 25 mg cohort
[14] = Predose (baseline), 75 mg cohort

In the case of `O=C(Nc1cccnn1)N1CCC(=Cc2cccc(Oc3ccc(C(F)(F)F)cn3)c2)CC1` [PF‐04457845], the “inhibition of WBC FAAH” value (WBC FAAH) is given as 97% and the “effect on pain perception” value [1] is given as “no effect on pain perception”.
In the case of `CN(C)C(=O)[C@H]1C[C@@H]1c1ccc(-c2ncn(C)c2Sc2ccc(Cl)cn2)cc1` [[^11C]MK3168], the IC50 (human FAAH) is listed as 1 ± 0.6 nM, the “standardized uptake value (SUV), gray matter regions” value ([2]; at 20 min) is listed as ~3.0 and the “tracer uptake in gray matter regions” value ([2]; at 20 min) is listed as ~15 kBq/cc. For the same compound, the “standardized uptake value (SUV), gray matter regions” value ([2]; at 90 min) was ~2.0, the “tracer uptake in gray matter regions” value ([2]; at 90 min) was ~10 kBq/cc and the “parent tracer remaining in plasma” value ([2]; baseline scans, 10 min postinjection) was 30–40%. For the same compound, the “elimination of tracer from plasma” value ([2]; baseline scans, 60 min p.i.) was “almost complete elimination”.
For `CCCCCCC(C)(C)c1cc(O)c2c(c1)OC(C)(C)C1CCC(=O)CC21` (stereo not shown) [nabilone], the “effect on cognitive performance” value [3] is listed as “notable impairment on cognitive performance”.
In the case of `O=C(Nc1cnccc1Cl)N1CCN(Cc2ccc3c(c2)OC(F)(F)O3)CC1` [JNJ‐42165279], the “occupancy of brain FAAH” value (brain FAAH; 24 h after dosing with 10 mg) is reported as 80–85%, the “FAAH occupancy at trough” value (brain FAAH; after the first dose of 10 mg) is reported as > 80% and the “doses giving saturation of brain FAAH occupancy” value (brain FAAH; in vivo) is reported as ≥ 10 mg. For the same compound, the “brain FAAH occupancy” value (brain FAAH; single doses of 2.5 and 5 mg, at estimated Cmax) was “lesser, although appreciable, occupancy”, the “brain FAAH occupancy” value (brain FAAH; single doses of 10, 25, and 50 mg, at estimated Cmax) was 96–98% and the “brain FAAH occupancy” value (brain FAAH; [10]) was ≥ 80%. The unbound fraction (plasma protein binding) was 6.4–7.5%, the “quality of working memory (QWM)” value (behavioral evaluations; 100 mg, elderly volunteers, P ≤ 0.05, 4 h postdose days 1, 6, 10) was “significant negative treatment effect” and the ARCI-53 report (behavioral evaluations; 100 mg, women of nonchild-bearing potential) was “slight similarity to sedatives and dissimilarity to stimulants”. The “treatment effect on tapping, tracking, and postural stability” value (behavioral evaluations; MAD study) was “No treatment effects were observed”, the “ARCI-53: experiences similar to marijuana or hallucinogens” value (behavioral evaluations; all groups) was “no groups reported experiences similar to marijuana or hallucinogens” and the “FAAH activity remaining in leukocytes, mean trough” value (FAAH [4]; relative to predose values, after a single dose, 10–100 mg dose range) was 7.85–10.4%. The “FAAH activity recovered in leukocytes” value (FAAH [4]; [10]) was ~50%, the “estimated accumulation ratio for AUC” value [5, 11] was 144–337% and the “estimated accumulation ratio for Cmax” value [5, 11] was 98–156%. For the same compound, the terminal half-life ([5]; in vivo) was 8 to 14 h, the Mean plasma half-life ([5]; range of cohort means, 10–100 mg QD) was 8.14 to 14.1 h and the “deaths, serious or severe TEAEs, discontinuations due to TEAEs” value [6] was “No deaths, serious, or severe treatment emergent adverse event (TEAEs) or discontinuations due to TEAEs”. The “vital signs, ECG parameters including QTc, physical examination” value [6] was “no clinically significant treatment effects were observed”, the “increase of mean CSF AEA concentration relative to predose” value (CSF FAA (AA, AEA, OEA); 10 mg daily for 7 days) was ~45 fold and the “increase of mean CSF OEA concentration relative to predose” value (CSF FAA (AA, AEA, OEA); 10 mg daily for 7 days) was ~6.6 fold. The “increase of mean CSF AEA concentration relative to predose” value (CSF FAA (AA, AEA, OEA); 25 mg daily for 7 days) was ~41 fold, the “increase of mean CSF OEA concentration relative to predose” value (CSF FAA (AA, AEA, OEA); 25 mg daily for 7 days) was ~5.8 fold and the “increase of mean CSF AEA concentration relative to predose” value (CSF FAA (AA, AEA, OEA); 75 mg daily for 7 days) was ~77 fold. For the same compound, the “increase of mean CSF OEA concentration relative to predose” value (CSF FAA (AA, AEA, OEA); 75 mg daily for 7 days) was ~7.4 fold, the “AEA concentration in cerebrospinal fluid” value (CSF FAA (AA, AEA, OEA); Day 7, 10 mg daily) was 12.6 (4.86) and the “OEA concentration in cerebrospinal fluid” value (CSF FAA (AA, AEA, OEA); Day 7, 10 mg daily) was 139 (42.0). The “AA concentration in cerebrospinal fluid” value (CSF FAA (AA, AEA, OEA); Day 7, 25 mg daily, n=5) was 1.44 (0.52) ^b, the “AEA concentration in cerebrospinal fluid” value (CSF FAA (AA, AEA, OEA); Day 7, 25 mg daily, n=5) was 21.24 (7.39) ^b and the “OEA concentration in cerebrospinal fluid” value (CSF FAA (AA, AEA, OEA); Day 7, 25 mg daily, n=5) was 116.81 (26.07) ^b. For the same compound, the “AA concentration in cerebrospinal fluid” value (CSF FAA (AA, AEA, OEA); Day 7, 75 mg daily, n=5) was 1.81 (0.72) ^b, the “AEA concentration in cerebrospinal fluid” value (CSF FAA (AA, AEA, OEA); Day 7, 75 mg daily, n=5) was 28.88 (9.52) ^b and the “OEA concentration in cerebrospinal fluid” value (CSF FAA (AA, AEA, OEA); Day 7, 75 mg daily, n=5) was 150.24 (34.64) ^b. For the same compound, the “AEA concentration in cerebrospinal fluid” value (CSF FAA (AA, AEA, OEA); [12]) was 0.28 (0.31), the “OEA concentration in cerebrospinal fluid” value (CSF FAA (AA, AEA, OEA); [12]) was 21.2 (5.33) and the “AA concentration in cerebrospinal fluid” value (CSF FAA (AA, AEA, OEA); [13]) was 1.85 (0.52). For the same compound, the “AEA concentration in cerebrospinal fluid” value (CSF FAA (AA, AEA, OEA); [13]) was 0.52 (0.16), the “OEA concentration in cerebrospinal fluid” value (CSF FAA (AA, AEA, OEA); [13]) was 20.15 (10.19) and the “AA concentration in cerebrospinal fluid” value (CSF FAA (AA, AEA, OEA); [14]) was 2.04 (0.86). The “AEA concentration in cerebrospinal fluid” value (CSF FAA (AA, AEA, OEA); [14]) was 0.38 (0.21), the “OEA concentration in cerebrospinal fluid” value (CSF FAA (AA, AEA, OEA); [14]) was 20.21 (8.25) and the “increase of AEA concentrations in CSF” value (CSF FAA (AA, AEA, OEA); after 7 days of dosing) was 40–70 fold. For the same compound, the “affinity for human over rat FAAH” value (FAAH [7]) was “much higher affinity”, the “doses with maximal effect on plasma AEA turnover” value ([8]; in vivo) was ≥ 75 mg and the “increase of plasma AEA levels” value ([8]; lowest dose tested in the MAD study (10 mg)) was ≥ 10 fold. The “mean peak plasma AEA concentration versus mean peak placebo values” ([8]; single doses 10–100 mg) was 5.5–10 fold, the “mean peak plasma OEA and PEA concentrations versus mean peak placebo” value ([8]; single doses 10–100 mg) was 4.3–5.6 fold and the “Mean concentration of JNJ-42165279 in CSF” value (shortened to “Mean concentration”) ([9]; cohort A (25 mg)) was 8.95 ng/mL. For the same compound, the “Mean concentration” value ([9]; cohort D, men only) was 31.8 ng/mL, the “Mean concentration” value ([9]; cohort E (10 mg)) was 2.67 ng/mL and the “CSF concentration relative to plasma values at Cmax on day 10” value ([9]; slightly over) was “over 3%”.
